ChEMBL document CHEMBL1126585, “Effect of N-methyl substitution of the peptide bonds in luteinizing hormone-releasing hormone agonists” (J Med Chem, 1993)
Square brackets hold non-standard residues; d marks the D form. Peptide text beside a SMILES is read from it. pGlu = O=C1CC[C@@H](C(=O)O)N1

What was measured:
[1] = Clearance in rat after iv dose (100 ug/kg); assay type: ADME, organism-based; settings: in vivo, 0.1 mg/kg
Method in brief: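 Castrate male rats given 100 μg/kg iv bolus; blood sampled over 6 h with EDTA anticoagulant. Plasma levels by RIA with antibody recognizing C-terminal Leu-Arg-Pro-NHEt or Leu-Arg-Pro-GlyNH₂ (rabbit antisera C-402 with [125I-Tyr⁵]leuprolide tracer, or 5328W with [125I-Tyr⁵,DLys⁶]LHRH). AUC by trapezoidal rule; whole-body clearance = dose/AUC, mL/min per kg.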

[2] = system: chymotrypsin; experiment: Chymotrypsin degradation half-life was determined; assay type: ADME
[3] = species on record: Rattus norvegicus; experiment: Tested in vitro for LH release from cultured rat pituitary cells, activity is expressed as pD2 value; assay type: functional, Pituitary gland cell
Method in brief: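 Cultured rat pituitary cells; LH release measured across agonist concentrations; pD2 = negative log of agonist concentration giving 50% of maximal LH release.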

[4] = species on record: Rattus norvegicus; experiment: Intestinal stability against rat jejunum sac, activity is expressed as T1/2; assay type: functional
Method in brief: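 Rat jejunal sac in vitro; T1/2 taken as time, in min, for lumenal compound concentration to fall by 50%.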

| SMILES | clearance [1] [mL/min/kg] | half-life [2] [min] | pD2 [3] | T1/2 [4] [min] |
| --- | --- | --- | --- | --- |
| CCNC(=O)[C@@H]1CCCN1C(=O)[C@H](CCCN=C(N)N)NC(=O)C(CC(C)C)NC(=O)C(CC(C)C)NC(=O)[C@H](Cc1ccc(O)cc1)NC(=O)[C@H](CO)NC(=O)[C@H](Cc1c[nH]c2ccccc12)NC(=O)[C@H](Cc1c[nH]cn1)N(C)C(=O)[C@@H]1CCC(=O)N1 (stereo in doubt) [listing 1 of 3 here] | 7.16 | 7 | – | – |
| CC(C)C[C@H](NC(=O)[C@@H](Cc1ccc2ccccc2c1)NC(=O)[C@H](Cc1ccc(O)cc1)NC(=O)[C@H](CO)NC(=O)[C@H](Cc1cccc2ccccc12)NC(=O)[C@H](Cc1c[nH]cn1)NC(=O)[C@@H]1CCC(=O)N1)C(=O)N[C@@H](CCCN=C(N)N)C(=O)N1CCC[C@H]1C(=O)NCC(N)=O | – | – | 11.55 | – |
| CCNC(=O)[C@@H]1CCCN1C(=O)[C@H](CCCN=C(N)N)NC(=O)[C@H](CC(C)C)NC(=O)[C@@H](Cc1c[nH]c2ccccc12)NC(=O)[C@H](Cc1ccc(O)cc1)NC(=O)[C@H](CO)NC(=O)[C@H](Cc1c[nH]c2ccccc12)NC(=O)[C@H](Cc1ccccc1)NC(=O)[C@@H]1CCC(=O)N1 ([pGlu]FWSY[dW]LRP-NHEt) | 28.8 | – | – | 10.8 |
| CCNC(=O)[C@@H]1CCCN1C(=O)[C@H](CCCN=C(N)N)NC(=O)[C@H](CC(C)C)NC(=O)[C@@H](Cc1c[nH]c2ccccc12)NC(=O)[C@H](Cc1ccc(O)cc1)NC(=O)[C@H](CO)N(C)C(=O)[C@H](Cc1c[nH]c2ccccc12)NC(=O)[C@H](Cc1c[nH]cn1)NC(=O)[C@@H]1CCC(=O)N1 | – | – | – | 39.1 |
| CCNC(=O)[C@@H]1CCCN1C(=O)[C@H](CCCN=C(N)N)NC(=O)[C@H](CC(C)C)NC(=O)[C@@H](CC(C)C)N(C)C(=O)[C@H](Cc1ccc(O)cc1)NC(=O)[C@H](CO)NC(=O)[C@H](Cc1c[nH]c2ccccc12)NC(=O)[C@H](Cc1cnc[nH]1)NC(=O)[C@@H]1CCC(=O)N1 | 21 | 1 | – | – |
| CCNC(=O)[C@@H]1CCCN1C(=O)[C@H](CCCN=C(N)N)NC(=O)[C@H](CC(C)C)NC(=O)[C@@H](CC(C)C)NC(=O)[C@H](Cc1ccc(O)cc1)NC(=O)[C@H](CO)NC(=O)[C@H](Cc1c[nH]c2ccccc12)NC(=O)[C@H](Cc1ccccc1)NC(=O)[C@@H]1CCC(=O)N1 ([pGlu]FWSY[dL]LRP-NHEt) | 25.4 | – | – | 2.2 |
| CCNC(=O)[C@@H]1CCCN1C(=O)[C@H](CCCNC(=N)N)NC(=O)[C@H](CC(C)C)N(C)C(=O)[C@@H](Cc1c[nH]c2ccccc12)NC(=O)[C@H](Cc1ccc(O)cc1)NC(=O)[C@H](CO)NC(=O)[C@H](Cc1c[nH]c2ccccc12)NC(=O)[C@H](Cc1c[nH]cn1)NC(=O)[C@@H]1CCC(=O)N1 [LUTRELIN] | 19.5 | – | 10.7 | – |
| CC(C)C[C@H](NC(=O)[C@@H](Cc1ccc2ccccc2c1)NC(=O)[C@H](Cc1ccc(O)cc1)NC(=O)[C@H](CO)NC(=O)[C@H](Cc1c[nH]c2ccccc12)NC(=O)[C@H](Cc1c[nH]cn1)NC(=O)[C@@H]1CCC(=O)N1)C(=O)N[C@@H](CCCN=C(N)N)C(=O)N1CCC[C@H]1C(=O)N(C)CC(N)=O | 3.55 | – | 11.87 | – |
| CC(C)C[C@H](NC(=O)[C@@H](Cc1ccc2ccccc2c1)NC(=O)[C@H](Cc1ccc(O)cc1)NC(=O)[C@H](CO)NC(=O)[C@H](Cc1c[nH]c2ccccc12)NC(=O)[C@H](Cc1c[nH]cn1)N(C)C(=O)[C@@H]1CCC(=O)N1)C(=O)N[C@@H](CCCN=C(N)N)C(=O)N1CCC[C@H]1C(=O)NCC(N)=O | 4.13 | – | 8.18 | – |
| CC(C)C[C@H](NC(=O)[C@@H](Cc1ccc2ccccc2c1)N(C)C(=O)[C@H](Cc1ccc(O)cc1)NC(=O)[C@H](CO)NC(=O)[C@H](Cc1c[nH]c2ccccc12)NC(=O)[C@H](Cc1c[nH]cn1)NC(=O)[C@@H]1CCC(=O)N1)C(=O)N[C@@H](CCCN=C(N)N)C(=O)N1CCC[C@H]1C(=O)NCC(N)=O | – | – | 8.3 | – |
| CCNC(=O)[C@@H]1CCCN1C(=O)[C@H](CCCN=C(N)N)NC(=O)[C@H](CC(C)C)NC(=O)[C@@H](Cc1c[nH]c2ccccc12)NC(=O)[C@H](Cc1ccc(O)cc1)NC(=O)[C@H](CO)NC(=O)[C@H](Cc1cccc2ccccc12)N(C)C(=O)[C@H](Cc1c[nH]cn1)NC(=O)[C@@H]1CCC(=O)N1 | 15.1 | – | 8.35 | – |
| CC(C)C[C@@H](C(=O)N[C@@H](CCCN=C(N)N)C(=O)N1CCC[C@H]1C(=O)NCC(N)=O)N(C)C(=O)[C@@H](Cc1ccc2ccccc2c1)NC(=O)[C@H](Cc1ccc(O)cc1)NC(=O)[C@H](CO)NC(=O)[C@H](Cc1c[nH]c2ccccc12)NC(=O)[C@H](Cc1c[nH]cn1)NC(=O)[C@@H]1CCC(=O)N1 | – | – | 12.35 | – |
| CCNC(=O)[C@@H]1CCCN1C(=O)[C@H](CCCN=C(N)N)NC(=O)[C@H](CC(C)C)NC(=O)[C@@H](CC(C)C)NC(=O)[C@H](Cc1ccc(O)cc1)N(C)C(=O)[C@H](CO)NC(=O)[C@H](Cc1c[nH]c2ccccc12)NC(=O)[C@H](Cc1cnc[nH]1)NC(=O)[C@@H]1CCC(=O)N1 | 8.2 | > 60 | – | – |
| CCNC(=O)[C@@H]1CCCN1C(=O)[C@H](CCCN=C(N)N)NC(=O)C(CC(C)C)NC(=O)C(CC(C)C)NC(=O)[C@H](Cc1ccc(O)cc1)NC(=O)[C@H](CO)NC(=O)[C@H](Cc1c[nH]c2ccccc12)NC(=O)[C@H](Cc1c[nH]cn1)N(C)C(=O)[C@@H]1CCC(=O)N1 (stereo in doubt) [listing 2 of 3 here] | – | – | – | 48 |
| CCNC(=O)[C@@H]1CCCN1C(=O)[C@H](CCCN=C(N)N)NC(=O)[C@H](CC(C)C)NC(=O)[C@@H](Cc1c[nH]c2ccccc12)NC(=O)[C@H](Cc1ccc(O)cc1)NC(=O)[C@H](CO)N(C)C(=O)[C@H](Cc1c[nH]c2ccccc12)NC(=O)[C@H](Cc1cnc[nH]1)NC(=O)[C@@H]1CCC(=O)N1 | 19.9 | – | – | – |
| CCNC(=O)[C@@H]1CCCN1C(=O)[C@H](CCCN=C(N)N)N(C)C(=O)[C@H](CC(C)C)NC(=O)[C@@H](Cc1c[nH]c2ccccc12)NC(=O)[C@H](Cc1ccc(O)cc1)NC(=O)[C@H](CO)NC(=O)[C@H](Cc1c[nH]c2ccccc12)NC(=O)[C@H](Cc1c[nH]cn1)NC(=O)[C@@H]1CCC(=O)N1 | 25 | – | 9.35 | – |
| CC(C)C[C@H](NC(=O)[C@@H](Cc1c[nH]c2ccccc12)NC(=O)[C@H](Cc1ccc(O)cc1)NC(=O)[C@H](CO)NC(=O)[C@H](Cc1c[nH]c2ccccc12)NC(=O)[C@H](Cc1c[nH]cn1)NC(=O)[C@@H]1CCC(=O)N1)C(=O)N[C@@H](CCCN=C(N)N)C(=O)N1CCC[C@H]1C(=O)N(C)CC(N)=O | 4.32 | – | 10.05 | – |
| CC(C)C[C@H](NC(=O)[C@@H](Cc1ccc2ccccc2c1)NC(=O)[C@H](Cc1ccc(O)cc1)NC(=O)[C@H](CO)NC(=O)[C@H](Cc1c[nH]c2ccccc12)NC(=O)[C@H](Cc1cnc[nH]1)NC(=O)[C@@H]1CCC(=O)N1)C(=O)N[C@@H](CCCNC(=N)N)C(=O)N1CCC[C@H]1C(=O)NCC(N)=O [NAFARELIN] | 5.5 | 0.5 | 11.05 | – |
| CCNC(=O)[C@@H]1CCCN1C(=O)[C@H](CCCNC(=N)N)NC(=O)[C@H](CC(C)C)NC(=O)[C@@H](Cc1c[nH]c2ccccc12)NC(=O)[C@H](Cc1ccc(O)cc1)NC(=O)[C@H](CO)NC(=O)[C@H](Cc1c[nH]c2ccccc12)NC(=O)[C@H](Cc1c[nH]cn1)NC(=O)[C@@H]1CCC(=O)N1 [DESLORELIN] | 34.3 | – | 11.33 | – |
| CCNC(=O)[C@@H]1CCCN1C(=O)[C@H](CCCN=C(N)N)NC(=O)[C@H](CC(C)C)NC(=O)[C@@H](CC(C)C)NC(=O)[C@H](Cc1ccc(O)cc1)N(C)C(=O)[C@H](CO)NC(=O)[C@H](Cc1c[nH]c2ccccc12)NC(=O)[C@H](Cc1c[nH]cn1)NC(=O)[C@@H]1CCC(=O)N1 | – | – | – | 42 |
| CCNC(=O)[C@@H]1CCCN1C(=O)[C@H](CCCN=C(N)N)NC(=O)[C@H](CC(C)C)NC(=O)[C@@H](Cc1c[nH]c2ccccc12)NC(=O)[C@H](Cc1ccc(O)cc1)NC(=O)[C@H](CO)NC(=O)[C@H](Cc1cccc2ccccc12)NC(=O)[C@H](Cc1c[nH]cn1)NC(=O)[C@@H]1CCC(=O)N1 | – | – | 11.49 | – |
| CCNC(=O)[C@@H]1CCCN1C(=O)[C@H](CCCN=C(N)N)NC(=O)[C@H](CC(C)C)NC(=O)[C@@H](Cc1c[nH]c2ccccc12)NC(=O)[C@H](Cc1ccc(O)cc1)N(C)C(=O)[C@H](CO)NC(=O)[C@H](Cc1c[nH]c2ccccc12)NC(=O)[C@H](Cc1c[nH]cn1)NC(=O)[C@@H]1CCC(=O)N1 | 11.1 | – | 10.55 | – |
| CC(C)C[C@H](NC(=O)[C@@H](Cc1ccc2ccccc2c1)NC(=O)[C@H](Cc1ccc(O)cc1)NC(=O)[C@H](CO)NC(=O)[C@H](Cc1cccc2ccccc12)N(C)C(=O)[C@H](Cc1c[nH]cn1)NC(=O)[C@@H]1CCC(=O)N1)C(=O)N[C@@H](CCCN=C(N)N)C(=O)N1CCC[C@H]1C(=O)NCC(N)=O | – | – | 8.7 | – |
| CCNC(=O)[C@@H]1CCCN1C(=O)[C@H](CCCN=C(N)N)NC(=O)[C@H](CC(C)C)NC(=O)[C@@H](CC(C)C)N(C)C(=O)[C@H](Cc1ccc(O)cc1)NC(=O)[C@H](CO)NC(=O)[C@H](Cc1c[nH]c2ccccc12)NC(=O)[C@H](Cc1c[nH]cn1)NC(=O)[C@@H]1CCC(=O)N1 | – | – | 9.61 | 54 |
| CCNC(=O)[C@@H]1CCCN1C(=O)[C@H](CCCN=C(N)N)NC(=O)C(CC(C)C)NC(=O)C(CC(C)C)NC(=O)[C@H](Cc1ccc(O)cc1)NC(=O)[C@H](CO)NC(=O)[C@H](Cc1c[nH]c2ccccc12)NC(=O)[C@H](Cc1c[nH]cn1)N(C)C(=O)[C@@H]1CCC(=O)N1 (stereo in doubt) [listing 3 of 3 here] | – | – | 8.22 | – |
| CC(C)C[C@H](NC(=O)[C@@H](Cc1ccc2ccccc2c1)NC(=O)[C@H](Cc1ccc(O)cc1)NC(=O)[C@H](CO)NC(=O)[C@H](Cc1c[nH]c2ccccc12)NC(=O)[C@H](Cc1ccccc1)NC(=O)[C@@H]1CCC(=O)N1)C(=O)N[C@@H](CCCN=C(N)N)C(=O)N1CCC[C@H]1C(=O)NCC(N)=O | – | – | 10.23 | – |
